Assay [1] relates to Mycobacterium tuberculosis. As to the kind of experiment: Antimycobacterial activity against Mycobacterium tuberculosis H37Rv after 24 hrs by tetrazolium microplate assay. Type of assay: functional. In outline:
(§1)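 TEMA broth microdilution; inoculum from 20–30-day-old slant growth suspended in Tween 80/0.2% BSA, adjusted to McFarland No. 1, final ca. 1.2 × 10⁶ CFU/mL. Compound mixed 1:1 with inoculum, DMSO solvent control; sealed plates incubated 37 °C 5 days, then MTT/Tween 80 added, 24 h 37 °C; yellow-to-purple colour change read. MIC = lowest concentration giving 100% inhibition; means of 3 or 4 replicates.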

For assay [2], the system named is Mycobacterium tuberculosis. Description: Antimycobacterial activity against Mycobacterium tuberculosis isolate 02TBDM039EP097 after 24 hrs by tetrazolium microplate assay. Type of assay: functional. The following applies: isolate 02TBDM039EP097, 24 h. In short, it runs like this:
as §1

Drawing on ChEMBL document CHEMBL1795283, “Dihydro-β-agarofuran sesquiterpenes isolated from Celastrus vulcanicola as potential anti-Mycobacterium tuberculosis multidrug-resistant agents” (2011), this text covers MIC for 26 molecules.

Converted amounts (≈) assume the structure as drawn.

As for `CC1(C)O[C@]23[C@H](O)[C@H]1[C@H](O)[C@H](O)[C@]2(C)[C@@H](O)CC[C@]3(C)O`, the MIC in assay [1] and in assay [2] was above 25 µg/mL in each case.

Turning to `CC(=O)O[C@H]1[C@@H]2[C@@H](OC(=O)c3cccnc3)[C@]3(OC2(C)C)[C@H](C)CC[C@H](OC(C)=O)[C@@]3(C)[C@H]1OC(=O)c1ccccc1`, the MIC in assay [1] was above 25 µg/mL; in assay [2], 25 µg/mL (≈ 43.1 µM).

`CC(=O)O[C@H]1[C@@H]2[C@@H](O)[C@]3(OC2(C)C)[C@H](C)CC[C@H](OC(C)=O)[C@@]3(C)[C@H]1OC(=O)c1ccccc1`: the MIC in assay [1] and in assay [2] was above 25 µg/mL throughout.

For the molecule `CC(=O)O[C@H]1CC[C@](C)(O)[C@]23OC(C)(C)[C@H]([C@H](O)[C@H](OC(=O)c4ccccc4)[C@]12C)[C@H]3OC(C)=O`, the MIC in assay [1] and in assay [2] was above 25 µg/mL throughout.

For `CC(=O)O[C@@H]1[C@@H]2[C@@H](OC(=O)c3ccccc3)[C@@]3(OC2(C)C)[C@@](C)([C@@H](OC(C)=O)CC[C@]3(C)O)[C@H]1OC(=O)c1ccccc1`, the MIC was above 25 µg/mL in assay [1] and 12.5 µg/mL (≈ 21 µM) in assay [2].

As to `CC(=O)O[C@H]1CC[C@](C)(O)[C@]23OC(C)(C)[C@H]([C@H](OC(=O)[C@H](O)[C@@H](O)c4ccccc4)[C@H](OC(=O)c4ccccc4)[C@]12C)[C@H]3O`, the MIC in assay [1] and in assay [2] was above 25 µg/mL each time.

In the case of `CC(=O)O[C@@H]1[C@@H]2[C@@H](OC(=O)c3cccnc3)[C@@]3(OC2(C)C)[C@@](C)([C@@H](OC(C)=O)CC[C@]3(C)O)[C@H]1OC(=O)c1ccccc1`, the minimal inhibitory concentration (MIC) in assay [1] and in assay [2] was above 25 µg/mL in each case.

For the molecule `CC(=O)O[C@H]1[C@@H]2[C@@H](OC(C)=O)[C@@]3(OC2(C)C)[C@@](C)([C@@H](OC(C)=O)CC[C@]3(C)O)[C@H]1OC(C)=O`, the MIC in assay [1] and in assay [2] was above 25 µg/mL throughout.

As for `CC(=O)O[C@H]1[C@@H]2[C@@H](OC(C)=O)[C@@]3(OC2(C)C)[C@@](C)([C@@H](OC(C)=O)CC[C@]3(C)O)[C@H]1O`, the minimum inhibitory concentration (MIC) in assay [1] and in assay [2] was above 25 µg/mL each time.

Turning to `CC(=O)O[C@H]1[C@@H]2[C@@H](O)[C@@]3(OC2(C)C)[C@@](C)([C@@H](OC(C)=O)CC[C@]3(C)O)[C@H]1O`, the minimum inhibitory concentration (MIC) in assay [1] and in assay [2] was above 25 µg/mL each time.

As for `CC(=O)O[C@H]1CC[C@@H](C)[C@]23OC(C)(C)[C@H]([C@H](OC(=O)/C=C\c4ccccc4)[C@H](OC(=O)c4ccccc4)[C@]12C)[C@H]3O`, the figures for the MIC in assay [1] and in assay [2] were above 25 µg/mL and 25 µg/mL (≈ 44.4 µM), respectively.

`CC(=O)O[C@H]1CC[C@](C)(O)[C@]23OC(C)(C)[C@H]([C@H](OC(=O)/C=C\c4ccccc4)[C@H](OC(=O)c4ccccc4)[C@]12C)[C@H]3O`: the MIC in assay [1] and in assay [2] was above 25 µg/mL in each case.

As for `CC(=O)O[C@H]1[C@@H]2[C@@H](OC(=O)c3ccccc3)[C@@]3(OC2(C)C)[C@@](C)([C@@H](OC(C)=O)CC[C@]3(C)O)[C@H]1OC(=O)c1ccccc1`, the minimal inhibitory concentration (MIC) in assay [1] and in assay [2] was above 25 µg/mL throughout.

Regarding `CC(=O)O[C@H]1[C@@H]2[C@@H](OC(=O)c3cccnc3)[C@@]3(OC2(C)C)[C@@](C)([C@@H](OC(C)=O)CC[C@]3(C)O)[C@H]1OC(=O)c1ccccc1`, the MIC in assay [1] and in assay [2] was above 25 µg/mL in each case.

`CC(=O)O[C@H]1CC[C@@H](C)[C@]23OC(C)(C)[C@H](C[C@H](OC(=O)/C=C/c4ccccc4)[C@]12C)[C@H]3OC(C)=O`: the MIC is above 25 µg/mL in assay [1] and 12.5 µg/mL (≈ 25.8 µM) in assay [2].

Regarding `CC(=O)O[C@H]1CC[C@@H](C)[C@]23OC(C)(C)[C@H](C[C@H](OC(=O)/C=C/c4ccccc4)[C@]12C)[C@H]3O`, the MIC in assay [1] was above 25 µg/mL; in assay [2], 25 µg/mL (≈ 56.5 µM).

Take `CC(=O)O[C@H]1[C@@H](O)C[C@](C)(O)[C@]23OC(C)(C)[C@H]([C@H](OC(=O)/C=C/c4ccccc4)[C@H](OC(=O)c4ccccc4)[C@]12C)[C@H]3O`: the minimum inhibitory concentration (MIC) in assay [1] and in assay [2] was above 25 µg/mL throughout.

As for `CC(=O)O[C@H]1CC[C@@H](C)[C@@]23C[C@@H](C[C@H](OC(=O)/C=C/c4ccccc4)[C@]12C)C(C)(C)O3`, the minimal inhibitory concentration (MIC) in assay [1] and in assay [2] was above 25 µg/mL throughout.

Consider `CC(=O)O[C@H]1[C@@H]2[C@@H](OC(=O)c3ccccc3)[C@@]3(OC2(C)C)[C@](C)([C@H]1OC(=O)c1ccccc1)[C@@H](OC(C)=O)[C@@H](O)C[C@]3(C)O`, for which the MIC in assay [1] and in assay [2] was above 25 µg/mL each time.

As for `CC(=O)O[C@H]1CC[C@@H](C)[C@]23OC(C)(C)[C@H]([C@H](OC(=O)/C=C/c4ccccc4)[C@H](OC(=O)c4ccccc4)[C@]12C)[C@H]3O`, the MIC is above 25 µg/mL in assay [1] and 12.5 µg/mL (≈ 22.2 µM) in assay [2].

For `CC(=O)O[C@H]1CC[C@](C)(O)[C@]23OC(C)(C)[C@H]([C@H](OC(=O)/C=C/c4ccccc4)[C@H](OC(=O)c4ccccc4)[C@]12C)[C@H]3O`, the MIC is above 25 µg/mL in assay [1] and 12.5 µg/mL (≈ 21.6 µM) in assay [2].

As for `CC(=O)O[C@H]1CC[C@@H](C)[C@]23OC(C)(C)[C@H](C[C@H](OC(=O)c4ccccc4)[C@]12C)[C@H]3OC(=O)c1ccccc1`, the results for the MIC in assay [1] and in assay [2] were above 25 µg/mL and 6.2 µg/mL (≈ 11.9 µM), respectively.

For the molecule `CC(=O)O[C@H]1CC[C@](C)(O)[C@]23OC(C)(C)[C@H]([C@H](OC(=O)/C=C/c4ccccc4)[C@H](OC(=O)c4ccccc4)[C@]12C)[C@H]3OC(C)=O`, the values for the MIC in assay [1] and in assay [2] were above 25 µg/mL and 12.5 µg/mL (≈ 20.1 µM), respectively.

Consider `NNC(=O)c1ccncc1` [ISONIAZID], for which the minimal inhibitory concentration (MIC) in assay [1] was found to be 0.125 µg/mL (≈ 0.911 µM); in assay [2], 4 µg/mL (≈ 29.2 µM).

For the molecule `CC(=O)O[C@H]1CC[C@](C)(O)[C@]23OC(C)(C)[C@H]([C@H](O)[C@H](OC(=O)c4ccccc4)[C@]12C)[C@H]3O` [REISSANTIN D], the MIC in assay [1] and in assay [2] was above 25 µg/mL in each case.

For `CO[C@H]1/C=C/O[C@@]2(C)Oc3c(C)c(O)c4c(O)c(c(/C=N/N5CCN(C)CC5)c(O)c4c3C2=O)NC(=O)/C(C)=C\C=C\[C@H](C)[C@H](O)[C@@H](C)[C@@H](O)[C@@H](C)[C@H](OC(C)=O)[C@@H]1C` [RIFAMPIN], the figures for the MIC in assay [1] and in assay [2] were 0.063 µg/mL (≈ 0.0766 µM) and above 16 µg/mL, respectively.

By MIC is commonly meant the lowest concentration found to suppress growth.
